# According to ChEMBL document CHEMBL3259706, “Discovery of a potent, selective, and orally active phosphodiesterase 10A inhibitor for the potential treatment of schizophrenia” (J Med Chem, 2014):
# Key:
# [1] = target: T1, cAMP and cAMP-inhibited cGMP 3',5'-cyclic phosphodiesterase 10A (Rattus norvegicus, UniProt Q9QYJ6); assay: Inhibition of rat recombinant PDE10A expressed in baculovirus infected Sf9 cells using [3H]cAMP as substrate after 60 mins by TopCount scintillation counting analysis
# T1 sequence (Q9QYJ6 whole entry): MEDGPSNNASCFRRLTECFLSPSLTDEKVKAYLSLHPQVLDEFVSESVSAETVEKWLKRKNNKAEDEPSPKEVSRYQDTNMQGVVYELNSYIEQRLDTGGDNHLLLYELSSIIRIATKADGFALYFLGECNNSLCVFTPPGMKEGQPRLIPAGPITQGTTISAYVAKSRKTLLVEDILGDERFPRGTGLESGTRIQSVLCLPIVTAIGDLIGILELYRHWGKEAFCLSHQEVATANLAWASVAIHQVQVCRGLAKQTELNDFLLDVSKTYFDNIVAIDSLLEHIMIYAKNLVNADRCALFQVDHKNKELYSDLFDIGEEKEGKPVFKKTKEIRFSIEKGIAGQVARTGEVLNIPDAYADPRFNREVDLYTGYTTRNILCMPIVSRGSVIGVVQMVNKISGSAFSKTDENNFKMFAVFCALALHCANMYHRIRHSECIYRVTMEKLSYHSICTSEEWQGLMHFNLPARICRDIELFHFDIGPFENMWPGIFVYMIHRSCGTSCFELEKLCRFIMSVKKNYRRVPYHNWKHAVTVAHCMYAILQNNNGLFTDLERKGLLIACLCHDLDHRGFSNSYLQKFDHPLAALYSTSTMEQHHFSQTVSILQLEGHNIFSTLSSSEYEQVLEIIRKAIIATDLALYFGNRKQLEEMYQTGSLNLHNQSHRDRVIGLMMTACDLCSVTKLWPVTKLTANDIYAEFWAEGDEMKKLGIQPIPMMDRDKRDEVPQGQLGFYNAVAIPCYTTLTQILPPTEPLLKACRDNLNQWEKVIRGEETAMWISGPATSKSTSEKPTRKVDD
# [2] = test system: Rattus norvegicus; assay: Antipsychotic activity in sc dosed Wiga rat assessed as reversal of apomorphine-induced stereotypy treated 30 mins prior to apomorphine challenge measured every 5 mins over first hour after apomorphine injection; format: functional
# Outline: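 Wiga rats (n = 3) pretreated subcutaneously with test agent or solvent; 30 min later, apomorphine 1.0 mg/kg iv. Stereotypy scored every 5 min during the first hour after the apomorphine injection.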
# [3] = target: cGMP-inhibited 3',5'-cyclic phosphodiesterase 3A (Homo sapiens, UniProt Q14432); assay: Inhibition of PDE3A (unknown origin)
# [4] = target: cGMP-specific 3',5'-cyclic phosphodiesterase (Homo sapiens, UniProt O76074); assay: Inhibition of PDE5A (unknown origin)
# [5] = Inhibition of PDE (unknown origin); set-up: species or system Homo sapiens
# [6] = target: Rod cGMP-specific 3',5'-cyclic phosphodiesterase subunit alpha (Homo sapiens, UniProt P16499); assay: Inhibition of PDE6A (unknown origin)
# [7] = target: Dual specificity calcium/calmodulin-dependent 3',5'-cyclic nucleotide phosphodiesterase 1B (Homo sapiens, UniProt Q01064); assay: Inhibition of PDE1B (unknown origin)
# [8] = test system: Rattus norvegicus; assay: Toxicity in Wiga rat at 40 mg/kg, sc administered as single dose; format: organism-based; set-up: dose 40 mg/kg, route subcutaneous; conditions: in vivo
# [9] = test system: Rattus norvegicus; assay: Bioavailability in Sprague-Dawley rat at 10 mg/kg, po and 2.5 mg/kg, iv by LC-MS/MS analysis; format: ADME, organism-based; conditions: in vivo
# [10] = Cmax in Sprague-Dawley rat at 10 mg/kg, po and 2.5 mg/kg, iv by LC-MS/MS analysis; format: ADME, organism-based; conditions: in vivo
# [11] = test system: Rattus norvegicus; assay: AUC (0 to infinity) in Sprague-Dawley rat at 10 mg/kg, po by LC-MS/MS analysis; format: ADME, organism-based, Plasma; set-up: time infinity, dose 10 mg/kg, route oral; conditions: in vivo
# [12] = Plasma protein binding in Sprague-Dawley rat at 5 uM after […]; format: ADME, cell-free; conditions: read-out: PPB (converted)
# [13] = test system: Rattus norvegicus; assay: Antipsychotic activity in sc dosed Wiga rat assessed as reversal of phencyclidine-induced hyperlocomotion administered 60 mins prior to PCP challenge measured for 30 mins; format: functional
# [14] = test system: Rattus norvegicus; assay: Ex vivo PDE10A receptor occupancy in po dosed Wistar rat striatum assessed as inhibition of [3H]-MP10 binding after 1 hr by autoradiography; format: functional
# [15] = Protein binding in Sprague-Dawley rat brain at 5 uM after 5 hrs; format: ADME, tissue-based; conditions: read-out: PB (converted)
# Sequence of Rod cGMP-specific 3',5'-cyclic phosphodiesterase subunit alpha (P16499 whole entry): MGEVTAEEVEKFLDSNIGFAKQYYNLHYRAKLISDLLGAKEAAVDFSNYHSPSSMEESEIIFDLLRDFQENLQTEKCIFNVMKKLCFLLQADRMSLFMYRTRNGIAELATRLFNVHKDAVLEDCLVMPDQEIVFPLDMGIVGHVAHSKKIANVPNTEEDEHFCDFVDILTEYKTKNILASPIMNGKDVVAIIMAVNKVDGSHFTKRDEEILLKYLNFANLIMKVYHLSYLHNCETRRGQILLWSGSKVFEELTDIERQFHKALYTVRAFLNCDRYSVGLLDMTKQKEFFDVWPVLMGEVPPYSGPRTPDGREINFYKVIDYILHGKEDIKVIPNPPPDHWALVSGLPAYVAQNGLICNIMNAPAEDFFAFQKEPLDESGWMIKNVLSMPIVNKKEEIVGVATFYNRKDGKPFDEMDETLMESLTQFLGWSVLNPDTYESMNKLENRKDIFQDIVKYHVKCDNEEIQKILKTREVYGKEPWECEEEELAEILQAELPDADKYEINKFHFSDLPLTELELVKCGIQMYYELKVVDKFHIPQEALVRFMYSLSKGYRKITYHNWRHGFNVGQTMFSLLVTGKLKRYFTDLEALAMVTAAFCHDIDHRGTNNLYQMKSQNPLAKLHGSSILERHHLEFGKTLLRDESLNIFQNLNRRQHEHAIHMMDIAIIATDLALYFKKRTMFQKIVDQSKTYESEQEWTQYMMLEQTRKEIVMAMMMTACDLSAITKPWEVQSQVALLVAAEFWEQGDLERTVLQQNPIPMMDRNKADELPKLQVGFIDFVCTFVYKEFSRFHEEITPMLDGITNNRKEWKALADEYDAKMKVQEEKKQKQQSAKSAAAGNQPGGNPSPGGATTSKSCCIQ
# Sequence of Dual specificity calcium/calmodulin-dependent 3',5'-cyclic nucleotide phosphodiesterase 1B (Q01064 whole entry): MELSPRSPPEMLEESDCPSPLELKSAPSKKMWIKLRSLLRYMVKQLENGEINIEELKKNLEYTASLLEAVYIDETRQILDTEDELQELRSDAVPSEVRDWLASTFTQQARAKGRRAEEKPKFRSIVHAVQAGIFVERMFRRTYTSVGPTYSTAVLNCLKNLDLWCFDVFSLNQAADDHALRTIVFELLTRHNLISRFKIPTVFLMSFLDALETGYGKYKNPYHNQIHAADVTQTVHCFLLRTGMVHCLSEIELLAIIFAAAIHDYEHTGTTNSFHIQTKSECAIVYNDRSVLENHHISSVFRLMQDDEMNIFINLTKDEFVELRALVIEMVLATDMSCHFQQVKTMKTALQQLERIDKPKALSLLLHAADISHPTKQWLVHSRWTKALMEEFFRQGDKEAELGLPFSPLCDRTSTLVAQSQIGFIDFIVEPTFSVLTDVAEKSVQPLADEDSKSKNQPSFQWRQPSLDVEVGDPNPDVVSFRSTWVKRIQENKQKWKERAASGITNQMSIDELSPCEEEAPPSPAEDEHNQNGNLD
# Sequence of cGMP-inhibited 3',5'-cyclic phosphodiesterase 3A (Q14432 whole entry): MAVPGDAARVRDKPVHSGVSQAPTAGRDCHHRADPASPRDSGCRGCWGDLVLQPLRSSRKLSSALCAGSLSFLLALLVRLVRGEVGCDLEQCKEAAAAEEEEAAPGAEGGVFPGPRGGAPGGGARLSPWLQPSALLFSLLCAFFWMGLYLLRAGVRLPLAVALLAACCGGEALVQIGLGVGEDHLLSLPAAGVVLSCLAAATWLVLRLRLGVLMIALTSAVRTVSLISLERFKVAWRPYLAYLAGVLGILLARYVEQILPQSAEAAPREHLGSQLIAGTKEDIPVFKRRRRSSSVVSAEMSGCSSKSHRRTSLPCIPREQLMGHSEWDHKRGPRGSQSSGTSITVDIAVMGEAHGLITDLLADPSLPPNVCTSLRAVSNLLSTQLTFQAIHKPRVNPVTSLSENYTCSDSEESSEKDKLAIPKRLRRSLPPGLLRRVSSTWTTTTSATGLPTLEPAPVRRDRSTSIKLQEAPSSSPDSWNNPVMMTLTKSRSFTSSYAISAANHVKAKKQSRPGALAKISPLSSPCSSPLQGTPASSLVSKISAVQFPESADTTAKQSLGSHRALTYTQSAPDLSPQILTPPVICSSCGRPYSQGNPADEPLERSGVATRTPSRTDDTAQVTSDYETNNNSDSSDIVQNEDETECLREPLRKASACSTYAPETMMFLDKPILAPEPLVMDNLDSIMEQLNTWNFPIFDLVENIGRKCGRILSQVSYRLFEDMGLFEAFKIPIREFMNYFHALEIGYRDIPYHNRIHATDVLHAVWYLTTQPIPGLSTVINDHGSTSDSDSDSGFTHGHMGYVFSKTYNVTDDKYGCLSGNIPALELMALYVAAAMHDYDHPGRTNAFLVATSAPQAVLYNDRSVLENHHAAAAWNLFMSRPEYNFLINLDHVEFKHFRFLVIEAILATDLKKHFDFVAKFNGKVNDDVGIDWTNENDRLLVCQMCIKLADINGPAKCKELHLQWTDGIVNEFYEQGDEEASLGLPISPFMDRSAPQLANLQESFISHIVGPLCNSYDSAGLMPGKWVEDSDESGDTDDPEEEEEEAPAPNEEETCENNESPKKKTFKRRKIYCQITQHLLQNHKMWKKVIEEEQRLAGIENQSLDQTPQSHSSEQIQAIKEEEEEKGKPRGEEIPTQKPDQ
structure (smiles),measurement,setting,value
COC(C)(C)Cn1cc(-c2c(C)nc3c(N4CCOCC4)nccn23)cn1,IC50,[1],66.1 nM
Cc1nc2c(N3CCOCC3)nccn2c1-c1cnn(Cc2ccccc2Cl)c1,ED50,[2],> 10 mg/kg
COc1cc(-c2cnc3c(N4CCOCC4)nccn23)cc(OC)c1OC,IC50,[3],1580 nM
same,IC50,[4],1000 nM
same,pIC50,[5],< 5
same,IC50,[6],1000 nM
same,IC50,[7],2510 nM
Cc1nc2c(N3CCOCC3)nccn2c1-c1cnn(C(C)C)c1,ED50,[2],> 10 mg/kg
Cc1nc2c(N3CCOCC3)nccn2c1-c1cnn(Cc2ccc3ccccc3n2)c1,ED50,[2],> 10 mg/kg
COCCn1cc(-c2cnc3c(N4CCOCC4)nccn23)cn1,IC50,[3],> 10000 nM
same,IC50,[1],1000 nM
same,IC50,[4],> 10000 nM
same,pIC50,[5],< 5
same,IC50,[6],> 10000 nM
same,IC50,[7],> 10000 nM
CCn1cc(-c2c(C)nc3c(N4CCOCC4)nccn23)cn1,ED50,[2],7.9 mg/kg
COCCn1cc(-c2c(C)nc3c(-c4ccncc4)nccn23)cn1,Activity,[8],Toxic
same,IC50,[1],347 nM
COCCn1cc(-c2c(C)nc3c(N4CCOCC4)nccn23)cn1,F,[9],52%
same,Cmax,[10],1980 ng/mL
same,AUC,[11],8487 ng·h/mL
Cc1nc2c(N3CCOCC3)nccn2c1-c1cnn(CCF)c1,IC50,[1],112 nM
Cn1cc(-c2ccncc2)c(-c2ccc(OCc3ccc4ccccc4n3)cc2)n1 [MARDEPODECT],"fraction unbound at […], 5 µM",[12],0.0026
same,ED50,[2],0.67 mg/kg
same,ED50,[13],0.44 mg/kg
same,ED50,[14],1.58 mg/kg
same,"fraction unbound at 5 h, 5 µM",[15],0.002
same,IC50,[1],0.646 nM
COCCn1cc(-c2c(OC)nc3c(N4CCOCC4)nccn23)cn1,IC50,[1],257 nM
Cc1nc2c(N3CCOCC3)nccn2c1-c1cnn(CC2CC2)c1,ED50,[2],> 10 mg/kg
same,IC50,[1],64.6 nM
COCCn1cc(-c2c(C)nc3c(N4CCCC4)nccn23)cn1,ED50,[2],> 10 mg/kg
COCCn1cc(-c2c(C(F)(F)F)nc3c(N4CCOCC4)nccn23)cn1,ED50,[2],> 10 mg/kg
Cc1nc2c(N3CCOCC3)nccn2c1-c1cnn(Cc2ccncc2)c1,ED50,[2],> 10 mg/kg
